Test results: ChEMBL document CHEMBL1932920
Active and inactive are the calls of the source.

Key:
[1] = biological target: T1, Probable carboxylesterase 12 (Arabidopsis thaliana) (UniProt Q9SMN0); assay: Binding affinity to CXE12 in Arabidopsis thaliana leaf extracts at 4 to 20 uM after 1 hr using SDS-PAGE followed by nanoLC-ESI-MS/MS analysis
T1 sequence (whole entry): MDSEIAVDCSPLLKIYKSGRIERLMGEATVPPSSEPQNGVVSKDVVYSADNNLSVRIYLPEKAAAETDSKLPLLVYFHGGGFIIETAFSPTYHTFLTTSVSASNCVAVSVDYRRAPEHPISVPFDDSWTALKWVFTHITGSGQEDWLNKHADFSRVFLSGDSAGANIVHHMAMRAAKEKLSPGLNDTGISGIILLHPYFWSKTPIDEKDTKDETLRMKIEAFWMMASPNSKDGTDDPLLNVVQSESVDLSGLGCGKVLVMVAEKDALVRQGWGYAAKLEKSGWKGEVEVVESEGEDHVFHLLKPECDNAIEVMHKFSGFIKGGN

[2] = system: Arabidopsis thaliana; assay: Binding affinity to POPL in Arabidopsis thaliana leaf extracts at 4 to 20 uM after 1 hr using SDS-PAGE followed by nanoLC-ESI-MS/MS analysis
[3] = biological target: T2, Serine carboxypeptidase-like 48 (Arabidopsis thaliana) (UniProt Q56WF8); assay: Binding affinity to SCPL48 in Arabidopsis thaliana leaf extracts at 4 to 20 uM after 1 hr using SDS-PAGE followed by nanoLC-ESI-MS/MS analysis
T2 sequence (whole entry): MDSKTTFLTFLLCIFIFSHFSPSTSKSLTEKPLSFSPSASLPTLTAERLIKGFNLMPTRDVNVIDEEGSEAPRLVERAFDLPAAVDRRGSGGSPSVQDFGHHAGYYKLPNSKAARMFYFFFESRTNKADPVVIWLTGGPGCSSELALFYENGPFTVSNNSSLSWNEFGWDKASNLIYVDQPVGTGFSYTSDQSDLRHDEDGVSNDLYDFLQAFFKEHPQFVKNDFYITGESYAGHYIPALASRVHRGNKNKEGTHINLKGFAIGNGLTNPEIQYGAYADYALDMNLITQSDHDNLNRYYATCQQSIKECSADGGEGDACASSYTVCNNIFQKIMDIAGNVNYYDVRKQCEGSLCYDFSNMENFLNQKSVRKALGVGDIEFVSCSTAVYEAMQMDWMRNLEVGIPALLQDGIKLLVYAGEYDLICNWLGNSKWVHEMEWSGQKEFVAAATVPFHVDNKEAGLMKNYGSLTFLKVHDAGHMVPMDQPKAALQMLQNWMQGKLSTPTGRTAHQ

[4] = biological target: T3, Probable carboxylesterase 7 (Arabidopsis thaliana) (UniProt Q9ZQ91); assay: Binding affinity to CXE7 in Arabidopsis thaliana leaf extracts at 4 to 20 uM after 1 hr using SDS-PAGE followed by nanoLC-ESI-MS/MS analysis
T3 sequence (whole entry): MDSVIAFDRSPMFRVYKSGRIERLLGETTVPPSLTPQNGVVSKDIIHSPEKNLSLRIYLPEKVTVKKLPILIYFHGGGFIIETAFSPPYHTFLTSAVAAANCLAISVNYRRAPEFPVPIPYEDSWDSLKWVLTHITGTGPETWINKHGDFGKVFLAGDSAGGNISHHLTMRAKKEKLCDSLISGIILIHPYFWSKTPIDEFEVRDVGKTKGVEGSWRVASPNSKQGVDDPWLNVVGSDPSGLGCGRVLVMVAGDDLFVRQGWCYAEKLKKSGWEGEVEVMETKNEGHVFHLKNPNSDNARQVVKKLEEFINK

[5] = biological target: T1, Probable carboxylesterase 12 (Arabidopsis thaliana); assay: Binding affinity to Arabidopsis thaliana CXE12 overexpressed in agroin filtreated Nicotiana benthamiana leaf extracts pre-incubated with 100 uM paraoxon for 30 mins at 2 uM after 1 hr using SDS-PAGE followed by nanoLC-ESI-MS/MS analysis
How it was run: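 CXE12 cDNA in binary vector, Agrobacterium GV3101 pMP90, co-infiltrated with p19 silencing-suppressor strain into 4-week-old N. benthamiana leaves (p19 alone as control). Leaf extracts preincubated 30 min with 100 µM paraoxon or DMSO, then labeled 1 h with 2 µM probe. Reactions stopped in gel loading buffer, proteins resolved on gels, fluorescence scanning.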

[6] = biological target: T1, Probable carboxylesterase 12 (Arabidopsis thaliana); assay: Binding affinity to CXE12 in Arabidopsis thaliana leaf extracts pre-incubated with 100 uM paraoxon for 30 mins at 5 uM after 1 hr using SDS-PAGE followed by nanoLC-ESI-MS/MS analysis
How it was run: (§1)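 Extract from 2 g frozen leaves of 4-week-old A. thaliana Col-0, ground, taken up in water, cleared 5 min at 16,000×g. Labeled with 5 µM probe, biotinylated targets pulled down on avidin beads, run on 1D SDS–PAGE and fluorescence-scanned. Bands excised, digested in-gel, and analysed by nanoLC-ESI-MS/MS on LTQ Velos (C18, 5–40% acetonitrile over 90 min, 300 nL/min, positive mode, m/z 400–1600).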

[7] = system: Arabidopsis thaliana; assay: Binding affinity to POPL in Arabidopsis thaliana leaf extracts pre-incubated with 100 uM paraoxon for 30 mins at 5 uM after 1 hr using SDS-PAGE followed by nanoLC-ESI-MS/MS analysis; how it was run: as §1
[8] = biological target: T2, Serine carboxypeptidase-like 48 (Arabidopsis thaliana); assay: Binding affinity to SCPL48 in Arabidopsis thaliana leaf extracts pre-incubated with 100 uM paraoxon for 30 mins at 5 uM after 1 hr using SDS-PAGE followed by nanoLC-ESI-MS/MS analysis; how it was run: as §1
[9] = biological target: T3, Probable carboxylesterase 7 (Arabidopsis thaliana); assay: Binding affinity to CXE7 in Arabidopsis thaliana leaf extracts pre-incubated with 100 uM paraoxon for 30 mins at 5 uM after 1 hr using SDS-PAGE followed by nanoLC-ESI-MS/MS analysis; how it was run: as §1

Measured: Activity

C#CCNC(=O)OCCOCCOCCOCCP(=O)(OCC)Oc1ccc([N+](=O)[O-])cc1 (centres undefined)
active: [1] | [2] | [3] | [4]

CCOP(=O)(CCOCCOCCOCCOC(=O)NCc1cn(CCCCCNC(=O)CCC(=O)N[C@@H](CCCCNC(=O)CCCCC[C@@H]2SC[C@@H]3NC(=O)N[C@@H]32)C(=O)NCCCCCNC(=O)c2ccc(-c3c4ccc(=[N+](C)C)cc-4oc4cc(N(C)C)ccc34)c(C(=O)[O-])c2)nn1)Oc1ccc([N+](=O)[O-])cc1 (some centres undefined)
active: [5] | [6] | [7] | [8] | [9]
